Data reported in ChEMBL document CHEMBL1151972, “Cytotoxic asterosaponins capable of promoting polymerization of tubulin from the starfish Culcita novaeguineae” (J Nat Prod, 2009).

What was measured:
Tubulin (Sus scrofa) [1] = biological target: T1, Tubulin (Sus scrofa) (UniProt P02554+P02550); assay: Induction of pig brain tubulin polymerization assessed as end point promote coefficient at 11.7 uM by first high-throughput screening end-point assay
Summary of the method: (§1)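 Tubulin prepared from pig brain; first high-throughput screening step. Polymerization followed by turbidity, end-point reading of the absorbance change at 350 nm, expressed as Pe (percent end-point promote coefficient). Samples above 20% Pe counted as active. Three independent experiments, eight replicate wells each.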

Tubulin (Sus scrofa) [2] = biological target: T1, Tubulin (Sus scrofa); assay: Induction of pig brain tubulin polymerization assessed as kinetic promote coefficient at 11.7 uM by first high-throughput screening end-point assay
Bel-7402 = assay: Cytotoxicity against human Bel7402 cells after 72 hrs by SRB assay; assay type: functional, cell-based; details: Bel-7402, 72 h
Summary of the method: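 Human hepatoma BEL7402 cells; sulforhodamine B protein-staining assay after 72 h exposure. Dose-response curves plotted. IC50 = concentration giving 50% reduction in absorbance relative to control cells. Three independent experiments, each concentration in three replicate wells.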

K562 = assay: Cytotoxicity against human K562 cells after 72 hrs by MTT assay; assay type: functional, cell-based; details: K562, 72 h
Summary of the method: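 Human leukemia K-562 cells; MTT colorimetric viability assay after 72 h exposure. IC50 read from dose-response curves as the concentration giving 50% lower absorbance than control cells. Mean of three independent experiments, triplicate wells per concentration.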

Tubulin (Sus scrofa) [3] = biological target: T1, Tubulin (Sus scrofa); assay: Induction of pig brain tubulin polymerization assessed as end point promote coefficient at 9.3 uM by first high-throughput screening end-point assay; summary of the method: as §1
Tubulin (Sus scrofa) [4] = biological target: T1, Tubulin (Sus scrofa); assay: Induction of pig brain tubulin polymerization assessed as kinetic promote coefficient at 9.3 uM by first high-throughput screening end-point assay
Tubulin (Sus scrofa) [5] = biological target: T1, Tubulin (Sus scrofa); assay: Induction of pig brain tubulin polymerization assessed as end point promote coefficient at 8.9 uM by first high-throughput screening end-point assay; summary of the method: as §1
Tubulin (Sus scrofa) [6] = biological target: T1, Tubulin (Sus scrofa); assay: Induction of pig brain tubulin polymerization assessed as kinetic promote coefficient at 8.9 uM by first high-throughput screening end-point assay

T1 sequence (P02550 whole entry, looked up): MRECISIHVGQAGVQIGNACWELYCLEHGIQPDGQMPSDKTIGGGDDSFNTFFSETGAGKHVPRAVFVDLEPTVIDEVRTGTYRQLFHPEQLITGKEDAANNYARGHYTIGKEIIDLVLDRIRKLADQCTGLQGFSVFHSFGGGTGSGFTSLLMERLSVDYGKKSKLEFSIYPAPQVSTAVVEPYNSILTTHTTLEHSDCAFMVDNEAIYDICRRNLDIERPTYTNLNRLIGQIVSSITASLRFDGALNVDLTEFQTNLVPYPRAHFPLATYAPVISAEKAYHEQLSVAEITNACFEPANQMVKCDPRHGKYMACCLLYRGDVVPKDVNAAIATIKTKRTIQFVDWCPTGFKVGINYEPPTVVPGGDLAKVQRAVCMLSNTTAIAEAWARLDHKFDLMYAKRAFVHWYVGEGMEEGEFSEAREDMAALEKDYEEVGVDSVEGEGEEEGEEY
T1 sequence (P02554 whole entry, looked up): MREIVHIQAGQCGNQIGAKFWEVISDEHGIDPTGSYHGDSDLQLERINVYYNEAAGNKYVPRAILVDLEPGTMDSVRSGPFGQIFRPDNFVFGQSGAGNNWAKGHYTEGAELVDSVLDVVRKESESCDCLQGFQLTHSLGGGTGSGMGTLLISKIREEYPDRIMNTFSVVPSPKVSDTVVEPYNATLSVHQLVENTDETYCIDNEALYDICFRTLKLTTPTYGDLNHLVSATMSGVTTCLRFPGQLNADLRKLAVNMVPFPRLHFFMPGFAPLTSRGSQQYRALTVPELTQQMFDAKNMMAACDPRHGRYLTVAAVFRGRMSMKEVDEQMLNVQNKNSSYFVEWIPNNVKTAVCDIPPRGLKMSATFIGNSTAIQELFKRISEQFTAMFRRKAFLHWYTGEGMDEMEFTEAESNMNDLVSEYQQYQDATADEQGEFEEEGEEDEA

Row | Activity (Tubulin (Sus scrofa) [1]) | Activity (Tubulin (Sus scrofa) [2]) | Activity (Tubulin (Sus scrofa) [3]) | Activity (Tubulin (Sus scrofa) [4]) | Activity (Tubulin (Sus scrofa) [5]) | Activity (Tubulin (Sus scrofa) [6]) | Compound | IC50 (Bel-7402) | IC50 (K562)
1 | 32% | 100% |  |  |  |  | CC(=O)O[C@H]1C(=O)[C@@]2(C)[C@H]([C@H](OC(=O)c3ccccc3)[C@]3(O)C[C@H](OC(=O)[C@H](O)[C@@H](NC(=O)c4ccccc4)c4ccccc4)C(C)=C1C3(C)C)[C@]1(OC(C)=O)CO[C@@H]1C[C@@H]2O |  | 
2 |  |  |  |  |  |  | CC[C@@]1(O)C(=O)OCc2c1cc1n(c2=O)Cc2cc3cc(O)ccc3nc2-1 [HYDROXYCAMPTOTHECIN] | 400 nM | 180 nM
3 |  |  | 42% | 149% |  |  | CO[C@@H]1[C@@H](O)[C@H](O[C@H]2[C@H](O[C@@H]3[C@@H](O)[C@H](O[C@H]4C[C@@H]5C(=CC[C@]6(C)[C@@H]([C@H](C)CC[C@H](OS(=O)(=O)O)C(C)C)CC[C@@H]56)[C@@]5(C)CC[C@H](OS(=O)(=O)O)C[C@H]45)O[C@H](CO)[C@H]3O)OC[C@@H](O)[C@@H]2O)O[C@H](C)[C@H]1O [NOVAEGUINOSIDE C] | 700 nM | 1300 nM
4 |  |  |  |  | 23% | 85% | CO[C@@H]1[C@@H](O)[C@H](O[C@H]2[C@H](O[C@@H]3[C@@H](O)[C@H](O[C@H]4C[C@@H]5C(=CC[C@]6(C)[C@@H]([C@H](C)/C=C/[C@@H](C)[C@@H](C)C(=O)NCCS(=O)(=O)O)CC[C@@H]56)[C@@]5(C)CC[C@H](OS(=O)(=O)O)C[C@H]45)O[C@H](CO)[C@H]3O)OC[C@@H](O)[C@@H]2O)O[C@H](C)[C@H]1O [NOVAEGUINOSIDE D] | 4100 nM | 4600 nM
